How the values were obtained:
[1] = target: T1, Human immunodeficiency virus type 1 protease (Human immunodeficiency virus 1, UniProt Q72874); assay: (§1) In vitro enzyme inhibitory activity against HIV-1 protease.
H9 [2] = assay: In vitro anti viral activity against HIV-1 in human H9 T-lymphoid cell culture by p-24-ELISA assay; assay type: functional
Procedure, shortened: (§2)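 Read-out is the minimum cell culture inhibitory concentration (CIC), the lowest concentration that fully prevents spread of viral infection in the human cell culture. Spread is scored by fixed-cell immunofluorescence or by p24 ELISA.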

[3] = target: Human immunodeficiency virus type 1 protease (Human immunodeficiency virus 1) (UniProt Q72874); assay: Ratio of inhibitory activity on HIV-1 protease (IC50) to antiviral activity against HIV-1 in human H9 T-lymphoid cell-ELISA assay(CIC); assay type: functional, cell-based
Procedure, shortened: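 Ratio of enzyme IC50 against HIV-1 protease to CIC. CIC is the minimum cell culture inhibitory concentration that prevents spread of HIV-1 infection in human H9 T-lymphoid cells, read out by p24 ELISA.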

MT4 [4] = assay: In vitro anti viral activity against HIV-1(IIIB) in MT-4 T-lymphoid cell culture by p-24-ELISA assay; assay type: functional, Homo sapiens; procedure, shortened: as §2
H9 [5] = assay: In vitro anti viral activity against HIV-1 in human H9 T-lymphoid cell culture by fixed cell immunofluorescence assay; assay type: functional; procedure, shortened: as §2
[6] = target: T1, Human immunodeficiency virus type 1 protease; assay: as §1; assay type: functional
MT4 [7] = assay: In vitro anti viral activity against HIV-1(IIIb) MT-4 T-lymphoid cell culture by fixed cell immunofluorescence assay; assay type: functional, Homo sapiens; procedure, shortened: as §2
MT4 [8] = assay: In vitro anti viral activity against HIV-1(RF) in MT-4 T-lymphoid cell culture by fixed cell immunofluorescence assay; assay type: functional, Homo sapiens; procedure, shortened: as §2
H9 [9] = assay: In vitro anti viral activity against SIV(mne) in H9 T-lymphoid cell culture by fixed cell immunofluorescence assay; assay type: functional, Homo sapiens; procedure, shortened: as §2
Homo sapiens [10] = species on record: Homo sapiens; assay: In vitro anti viral activity against HIV-1(SF162) in monocytes/macrophages by fixed cell immunofluorescence assay; assay type: functional; procedure, shortened: as §2
H9 [11] = assay: In vitro anti viral activity against SIV-mac251 in H9 T-lymphoid cell culture by fixed cell immunofluorescence assay; assay type: functional, Homo sapiens; procedure, shortened: as §2
Homo sapiens [12] = species on record: Homo sapiens; assay: In vitro anti viral activity against HIV-1(IIIb) in peripheral blood lymphocytes by fixed cell immunofluorescence assay; assay type: functional; procedure, shortened: as §2
MT4 [13] = assay: In vitro anti viral activity against HIV-1(WMJ-2) in MT-4 T-lymphoid cell culture by fixed cell immunofluorescence assay; assay type: functional, Homo sapiens; procedure, shortened: as §2
H9 [14] = assay: In vitro anti viral activity against HIV-1(IIIb) in H9 T-lymphoid cell culture by p-24 ELISA assay; assay type: functional, Homo sapiens; procedure, shortened: as §2
MT4 [15] = assay: In vitro anti viral activity against HIV-1(RUTZ) in MT-4 T-lymphoid cell culture by fixed cell immunofluorescence assay; assay type: functional, Homo sapiens; procedure, shortened: as §2
MT4 [16] = assay: In vitro anti viral activity against HIV-1(IIIb) MT-4 T-lymphoid cell culture by p-24-ELISA assay; assay type: functional, Homo sapiens; procedure, shortened: as §2
MT4 [17] = assay: In vitro anti viral activity against HIV-1(MN) in MT-4 T-lymphoid cell culture by fixed cell immunofluorescence assay; assay type: functional, Homo sapiens; procedure, shortened: as §2
H9 [18] = assay: In vitro anti viral activity against HIV-1(IIIb) in H9 T-lymphoid cell culture by fixed cell immunofluorescence assay; assay type: functional, Homo sapiens; procedure, shortened: as §2
Homo sapiens [19] = species on record: Homo sapiens; assay: In vitro anti viral activity against HIV-1(IIIb) in peripheral blood lymphocytes by p-24-ELISA assay; assay type: functional; procedure, shortened: as §2

Compound	IC50 [1] [nM]	CIC (H9 [2]) [nM]	I/C [3]	CIC (H9 [5]) [nM]	other results
CC(C)(C)OC(=O)N[C@@H](Cc1ccccc1)[C@@H](O)C[C@@H](Cc1ccc(OCC(=O)N2CCOCC2)cc1)C(=O)NC1c2ccccc2C[C@H]1O (some centres undefined)	0.2	50	0.004		
Cc1cn([C@H]2C[C@H](N=[N+]=[N-])[C@@H](CO)O2)c(=O)[nH]c1=O [ZIDOVUDINE]					CIC (MT4 [4]): 25 nM
CC(C)(C)OC(=O)N[C@@H](Cc1ccc(OCCN2CCOCC2)cc1)[C@@H](O)C[C@@H](Cc1ccc(OCCN2CCOCC2)cc1)C(=O)NC1c2ccccc2C[C@H]1O (some centres undefined)	1.9		0.019	100	
CC(C)(C)OC(=O)N[C@@H](Cc1ccccc1)[C@@H](O)C[C@@H](Cc1ccc(OCCO)cc1)C(=O)NC1c2ccccc2C[C@H]1O (some centres undefined)	0.09	50	0.0018		
CC(C)(C)OC(=O)N[C@@H](Cc1ccccc1)[C@@H](O)C[C@@H](Cc1ccc(OCCN2CCCCC2)cc1)C(=O)NC1c2ccccc2C[C@H]1O (some centres undefined)	1.6		0.004	400	
CC(C)(C)OC(=O)N[C@@H](Cc1ccccc1)[C@@H](O)C[C@@H](Cc1ccc(OCc2ccccc2)cc1)C(=O)NC1c2ccccc2C[C@H]1O (some centres undefined)	0.18	50	0.0036		
CC(C)(C)OC(=O)N[C@@H](Cc1ccccc1)[C@@H](O)C[C@@H](Cc1ccc(OCCCN2CCOCC2)cc1)C(=O)NC1c2ccccc2C[C@H]1O (some centres undefined)	2		0.01	200	
CN(C)CCOc1ccc(C[C@H](C[C@H](O)[C@H](Cc2ccccc2)NC(=O)OC(C)(C)C)C(=O)NC2c3ccccc3C[C@H]2O)cc1 (some centres undefined)	1		0.0025	400	
CC(C)(C)OC(=O)N[C@@H](Cc1ccccc1)[C@@H](O)C[C@@H](Cc1ccc(OCCN2CC[S+]([O-])CC2)cc1)C(=O)NC1c2ccccc2C[C@H]1O (some centres undefined)	0.07		0.00035	200	
NC1N=CNc2c1ncn2[C@H]1CC[C@@H](CO)O1 (some centres undefined)				25000	
CC(C)(C)OC(=O)N[C@@H](Cc1ccc(O)cc1)[C@@H](O)C[C@@H](Cc1ccccc1)C(=O)NC1c2ccccc2C[C@H]1O (some centres undefined)	0.35	25	0.007	50	
CC(C)(C)OC(=O)N[C@@H](Cc1ccccc1)[C@@H](O)C[C@@H](Cc1ccc(O)cc1)C(=O)N[C@H]1c2ccccc2C[C@H]1O	0.16	50	0.0032	25	
CC(C)(C)OC(=O)N[C@@H](Cc1ccccc1)[C@@H](O)C[C@@H](Cc1ccc(OCCN2CCCC2)cc1)C(=O)NC1c2ccccc2C[C@H]1O (some centres undefined)	1.8				
CC(C)(C)OC(=O)N[C@@H](Cc1ccc(O)cc1)[C@@H](O)C[C@@H](Cc1ccc(O)cc1)C(=O)NC1c2ccccc2C[C@H]1O (some centres undefined)	0.15		0.0002	780	
COCCN(CCOC)CCOc1ccc(C[C@H](C[C@H](O)[C@H](Cc2ccccc2)NC(=O)OC(C)(C)C)C(=O)NC2c3ccccc3C[C@H]2O)cc1 (some centres undefined)	0.9		0.018	50	
CC(C)(C)OC(=O)N[C@@H](Cc1ccccc1)[C@@H](O)C[C@@H](Cc1ccccc1)C(=O)N[C@H]1c2ccccc2C[C@H]1O	0.35		0.0009	400	
CC(C)(C)OC(=O)N[C@@H](Cc1ccccc1)[C@@H](O)C[C@@H](Cc1ccc(OCCN2CCS(=O)(=O)CC2)cc1)C(=O)NC1c2ccccc2C[C@H]1O (some centres undefined)	0.08	100	0.0008		
CC(C)(C)OC(=O)N[C@@H](Cc1ccc(OCCN2CCOCC2)cc1)[C@@H](O)C[C@@H](Cc1ccccc1)C(=O)NC1c2ccccc2C[C@H]1O (some centres undefined)	0.55		0.011	50	
CN1CCN(CCOc2ccc(C[C@H](C[C@H](O)[C@H](Cc3ccccc3)NC(=O)OC(C)(C)C)C(=O)NC3c4ccccc4C[C@H]3O)cc2)CC1 (some centres undefined)	0.2	100	0.002		
CC(C)(C)OC(=O)N[C@@H](Cc1ccccc1)[C@@H](O)C[C@@H](Cc1ccc(OCCN2CCOCC2)cc1)C(=O)N[C@H]1c2ccccc2C[C@H]1O		50	0.038	12	IC50 [6]: 0.45 nM; CIC (MT4 [7]): 25 nM; CIC (MT4 [8]): 50 nM; CIC (H9 [9]): 200 nM; CIC (Homo sapiens [10]): 50 nM; CIC (H9 [11]): 800 nM; CIC (Homo sapiens [12]): 0.78 nM; CIC (MT4 [13]): 12 nM; CIC (H9 [14]): 25 nM; CIC (MT4 [15]): 12 nM; CIC (MT4 [16]): 50 nM; CIC (MT4 [17]): 25 nM; CIC (H9 [18]): 12 nM; CIC (Homo sapiens [19]): 25 nM
CC(C)(C)OC(=O)N[C@@H](Cc1ccccc1)[C@@H](O)C[C@@H](Cc1ccc(OCCN2CCSCC2)cc1)C(=O)NC1c2ccccc2C[C@H]1O (some centres undefined)	0.47		0.0094	50	
CC(C)(C)OC(=O)N[C@@H](Cc1ccccc1)[C@@H](O)C[C@@H](Cc1ccc(OCC[N+]2([O-])CCOCC2)cc1)C(=O)NC1c2ccccc2C[C@H]1O (some centres undefined)	0.2	100	0.002		
CC(C)(C)OC(=O)N[C@@H](Cc1ccccc1)[C@@H](O)CC(Cc1ccc(OCC(=O)O)cc1)C(=O)NC1c2ccccc2C[C@H]1O (some centres undefined)	0.04	>400	< 0.0001		

Source: ChEMBL document CHEMBL1126030, “Synthesis and antiviral activity of a series of HIV-1 protease inhibitors with functionality tethered to the P1 or P1' phenyl substituents: X-ray crystal structure assisted design” (J Med Chem, 1992)
